Source: PubChem (several laboratories)
Rin1 Abl inh: inhibitors of Rin1-Abl protein binding, primary screen, biochemical, TR-FRET; AID 588664, 2011; inhibition, % at 7.35 µM; 360,000 tested, 0.4% active; Tyrosine-protein kinase ABL1 (Homo sapiens) + Ras and Rab interactor 1 (Homo sapiens), …; in the data active = inhibition above about 5%, passing the limit was not always enough
Rpn11 inh: Rpn11 (PSMD14) deubiquitinase inhibitors, primary screen, biochemical, fluorescence polarization, uHTS | human 26S proteasome, Ub4-pepOG fluorescence polarization; 20S core pre-blocked with epoxomicin | inhibition, % at 20 µM | 360,000 tested, 0.59% active | AID 588493, 2011;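 active = inhibition at 20 µM, scaled to each plate's controls, above about 33%, limit read from the data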
XiGFP reactiv: activators of inactive X chromosome reactivation, primary screen, imaging, XiGFP fibroblasts, GFP high-content imaging, set 2; XiGFP mouse fibroblasts, % GFP-positive cells imaging, 3 d; cells co-treated with 5-aza-dC sensitizer; scaled so ellipticine positive control = 100%; activation, % at 7.58 µM; 360,000 tested, 0.055% active; AID 743238, 2013;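 active = mean normalized replicate activation at least 10% and every replicate at or above 10%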;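 note: 0% = median of on-plate neutral control wells and 100% = ellipticine 6 µM median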
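Material: XiGFP fibroblasts, SV40-immortalized. Buffer or medium: DMEM plus 5-aza-dC sensitizer. Compound: single concentration per compound, delivered by pin transfer. Times: 3 days compound exposure. Controls: ellipticine 6 µM.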
ABHD5-PLIN5 inh: ABHD5-PLIN5 interaction inhibitors, primary screen, cell lysate, split luciferase complementation, luminescence; inhibition, % at 4 µM; AID 602281, 2012; Split G. princeps luciferase complementation, 4 h; Perilipin-5 (Homo sapiens) + 1-acylglycerol-3-phosphate O-acyltransferase ABHD5 (Homo …; 360,000 tested, 0.78% active;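 active = inhibition above the mean inhibition across every tested compound plus 3 SD, cut at about 22% in these data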;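 note: 0% = DMSO only wells and the 100% control is not disclosed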
NadD block: inhibitors of S. aureus NadD, primary screen, biochemical, colorimetric, uHTS; Nicotinate-nucleotide adenylyltransferase NadD (Staphylococcus aureus N315); purified NadD enzyme, colorimetric absorbance read-out; inhibition, % at 20 µM; 360,000 tested, 0.78% active; AID 602399, 2012; in the data active = inhibition above about 26%
ABHD5 PLIN5 conf: ABHD5-PLIN5 interaction inhibitors, confirmation, biochemical, luminescence; shares compounds with ABHD5-PLIN5 inh; 2,200 tested, 67% active; inhibition, % at 4 µM; AID 651612, 2012; in the data active = inhibition above about 23%;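 note: 0% = DMSO vehicle wells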
HNF4 counter: HNF4 dimerization inhibitors, counter-screen for ABHD5-PLIN5 interaction inhibitor project, biochemical, split-luciferase complementation, luminescence | 2,200 tested, 77% active | inhibition, % at 4 µM | shares compounds with ABHD5-PLIN5 inh;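 active = mean inhibition across replicate wells exceeding the computed hit threshold, cut at about 13% in these data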;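 note: light from luciferase halves that rejoin when HNF4 fusion proteins dimerize; 0% = DMSO only wells and the 100% control is not given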
Target sequence (P41235 whole entry, looked up, the tested form may be a part): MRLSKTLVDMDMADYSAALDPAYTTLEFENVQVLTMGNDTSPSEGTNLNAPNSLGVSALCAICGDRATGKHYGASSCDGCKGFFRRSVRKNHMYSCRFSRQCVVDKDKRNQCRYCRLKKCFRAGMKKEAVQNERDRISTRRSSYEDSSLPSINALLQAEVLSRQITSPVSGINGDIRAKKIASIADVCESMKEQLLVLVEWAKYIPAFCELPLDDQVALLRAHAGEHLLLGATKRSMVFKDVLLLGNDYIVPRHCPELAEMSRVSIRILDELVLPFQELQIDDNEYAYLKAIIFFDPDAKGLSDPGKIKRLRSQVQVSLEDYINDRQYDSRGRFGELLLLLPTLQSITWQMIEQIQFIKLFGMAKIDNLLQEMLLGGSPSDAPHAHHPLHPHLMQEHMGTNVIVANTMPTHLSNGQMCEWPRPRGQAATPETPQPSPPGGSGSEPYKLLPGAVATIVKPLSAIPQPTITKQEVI
Starred values were filed as active, the others as inactive; · = no result given. Sampled rows, rich in hits. Any-hit rate of the full collection: about 1.9%.

SMILES	Rin1 Abl inh	Rpn11 inh	XiGFP reactiv	ABHD5-PLIN5 inh	NadD block	ABHD5 PLIN5 conf	HNF4 counter
COC(=O)[C@H]1[C@H](CO)[C@H]2Cn3c(ccc(-c4ccccc4)c3=O)[C@@H]1N2CCc1ccccc1	·	·	0	·	·	·	·
O=C(O)Cn1cc(C=C2C(=O)NC(=O)NC2=O)c2ccccc21	-2	-2	0	32*	-1	12	12
CC(C)CNC(=O)c1c(N)n(Cc2ccco2)c2nc3ccccc3nc12	-2	30	·	22	16	·	·
O=C1NC(=O)N(c2ccccc2F)C(=O)/C1=C/c1ccc(Oc2ccc([N+](=O)[O-])cn2)cc1	-1	-2	0	24*	3	69*	47*
Cn1c(O)c(/C=N/NC(=O)c2ccncc2)c(=O)[nH]c1=S	-1	30	0	-3	-1	·	·
COc1cc(/C=C/c2nc3ccccc3c(=O)n2-c2ccc(O)cc2)ccc1O	-1	·	0	13	1	·	·
Cc1cccc(N2C(=O)NC(=O)/C(=C\C=C\c3ccco3)C2=O)c1	-2	31	0	24*	-1	93*	70*
Cc1ccc(S(=O)(=O)Oc2ccccc2C=C2C(=O)N(C)C(=O)N(C)C2=O)cc1	-2	-1	0	35*	0	71*	72*
CC(=O)N1C[C@@H]2C(c3ccc(Br)cc3)[C@H](C1)N2CC1CC1 (stereo not given in full)	·	·	0	·	·	·	·
O=C1NC(=O)N(c2ccc3c(c2)OCO3)C(=O)/C1=C/c1ccsc1	5	12	0	30*	9	66*	55*
CCCCCCCSc1cc(OC)c(CCN(C)C)cc1OC	-1	7	·	28*	-9	17	1
O=C1CNC[C@@H]2[C@H](c3ccc(Br)cc3)[C@@H](CO)N12	·	·	0	·	·	·	·
COC[C@H]1OC(=O)c2coc3c2[C@@]1(C)C1=C(C3=O)[C@@H]2CCC(=O)[C@@]2(C)C[C@H]1OC(C)=O	0	8	1	26*	3	8	69*
O=C1NC(=O)C(=Cc2ccc(-c3ccc(F)cc3O)o2)C(=O)N1	0	6	1	25*	6	73*	86*
COC(=O)[C@H]1[C@H](CO)[C@H]2Cn3c(ccc(-c4ccccc4)c3=O)[C@@H]1N2CC1CCCCC1	·	·	0	·	·	·	·
CNc1cc(Cl)c2nonc2c1[N+](=O)[O-]	2	-2	3	32*	-1	36*	80*
Cc1ccc(N2C(=O)NC(=O)/C(=C\C=C\c3ccco3)C2=O)cc1	4	38	0	25*	1	95*	73*
CCN1[C@@H]2Cn3c(ccc(-c4cccc(C(=O)N(C)C)c4)c3=O)[C@H]1[C@@H](C(=O)OC)[C@@H]2CO	·	·	0	·	·	·	·
O=C(O)[C@@H]1[C@@H](CO)[C@@H]2Cn3c(ccc(-c4ccccc4)c3=O)[C@H]1N2S(=O)(=O)c1ccccc1F	·	·	0	·	·	·	·
C=CCN1C(=O)NC(=O)/C(=C/C=C/c2ccccc2)C1=O	-5	30	0	3	5	·	·
C/C=C/c1ccc([C@H]2[C@@H](CO)N3CCCCN(C(=O)Cc4ccncc4)C[C@@H]23)cc1	·	·	0	·	·	·	·
O=C(Cc1ccccn1)N1CCCCN2[C@@H](CO)[C@H](c3ccc(C#Cc4ccccc4)cc3)[C@@H]2C1	·	·	0	·	·	·	·
CCN1C(=O)NC(=O)/C(=C\c2cn(CC(=O)N3CCCCC3C)c3ccccc23)C1=O (stereo not given)	5	6	·	0	9	·	·
O=C1NC(=O)N(Cc2ccco2)C(=O)/C1=C/C=C/c1ccco1	2	141*	0	46*	19	98*	80*
COc1cc(/C=C/[N+](=O)[O-])ccc1OC(=O)c1cccnc1	2	7	0	27*	3	83*	101*
SMILES	Rin1 Abl inh	Rpn11 inh	XiGFP reactiv	ABHD5-PLIN5 inh	NadD block	ABHD5 PLIN5 conf	HNF4 counter
C=C1C(=O)O[C@H]2[C@H]1[C@H](OC(=O)CC(=O)O[C@@H]1C[C@@H](C)[C@@H]3C=CC(=O)[C@@]3(C)[C@H]3OC(=O)C(=C)[C@H]13)C[C@@H](C)[C@H]1C=CC(=O)[C@]12C	2	-9	0	74*	9	91*	90*
O=C(O)[C@@H]1[C@@H](CO)[C@@H]2Cn3c(ccc(-c4cccc(F)c4)c3=O)[C@H]1N2CCc1ccccc1	·	·	0	·	·	·	·
O=C(O)Cn1cc(/C=C2\C(=O)NC(=O)N(c3ccc(Cl)cc3)C2=O)c2ccccc21	-1	10	0	36*	-2	33*	32*
CC1(C)C[C@H]2C=C(C=O)[C@]3(C=O)C[C@]3(C)[C@H]2C1	0	2	·	63*	4	70*	4
N#Cc1cccc(-c2ccc([C@@H]3[C@@H](CO)N4CCCCN(C(=O)Cc5ccccc5)C[C@@H]34)cc2)c1	·	·	0	·	·	·	·
COC(=O)[C@H]1[C@H](CO)[C@H]2Cn3c(ccc(C4=CCCC4)c3=O)[C@@H]1N2C(=O)C1CCCCC1	·	·	1	·	·	·	·
COC(=O)[C@H]1[C@H](CO)[C@H]2Cn3c(ccc(C4=CCCCC4)c3=O)[C@@H]1N2CC1CCCCC1	·	·	1	·	·	·	·
O=c1[nH]c2ccccc2n1C1CCN(C(CCc2ccccc2)c2nnnn2Cc2ccccc2)CC1 (stereo not given)	1	2	1	6	16	·	·
Cc1ccc(N2C(=O)CC(=O)NC2=O)cc1	2	-1	·	21	-4	·	·
Cn1cc(/C=C2\C(=O)NC(=O)N(c3ccccc3)C2=O)c2ccccc21	-1	-8	0	29*	0	14	15*
Nc1c(C(=O)NCc2ccco2)c2nc3ccccc3nc2n1CCN1CCCCC1	-7	31	·	24*	22	12	8
CN1C(=O)C(=Cc2ccccc2OCc2ccc(Cl)cc2)C(=O)N(C)C1=O	-4	-6	0	1	2	·	·
COC(=O)[C@@H]1[C@@H](CO)[C@@H]2Cn3c(ccc(-c4cccnc4)c3=O)[C@H]1N2S(=O)(=O)c1ccccc1C	·	·	0	·	·	·	·
Clc1ccc(COC(Cn2ccnc2)c2ccc(Cl)cc2Cl)cc1 (stereo not given)	-1	4	0	-5	29	·	·
COc1cc(/C=C2\C(=O)NC(=O)N(c3ccccc3)C2=O)cc(OC)c1O	0	0	·	34*	0	17	22*
